In paper PMC7610841 (Nature, 2020):

Tested on: extracellular Wingless
Test: In vivo trapping of endogenous extracellular Wingless in wing discs
Set-up: species or system Drosophila
Conditions: overexpressed with ptc-gal4 in wing discs; extracellular Wingless staining
Procedure, shortened: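 HA-tagged wild-type or point-mutant Dlp/Dally transgenes (attP2 landing site) driven by ptc-gal4, crossed at 25°C. Wing discs immunostained for extracellular Wingless using an extracellular staining protocol, DAPI-mounted and imaged on a confocal microscope. Three independent repeats.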

Molecule | trapping of endogenous Wingless
Dlp[F172T, F195Y]: Dlp mutant replacing hydrophobic residues with polar ones (protein, left off: HA, end not stated, kept) MLHQQQQQQHLHCRRKATATTTARLVIFSSPLLLLLLTTHLPPTLQADNGPAPQVAALAAPNPAGGVAGSSIIDQFSPNCSAVTHIFQARGIDAIEIPQKPSNERVLRYCESPSVGTCCTYNMETRMAMQSRQQLEGHTKDQISRMSGILGSKATKFKDIFTALLKESRTQTNSMFIRTYGVIYERNSYVFSDLYKELETYFANGRVDLLEVMDKFFNTLYQKMFTVLNTQYTFDENYMRCVSEHMKELKPFGDVPDKLSVQIKRSFVATRTYGQALTTASEVAKKVLNVRLNADCTGALTKMQHCGACKGYTEKPCTNYCVNVIKGCLHYQHEFDSEWENFAMAMDKVAERLLGSFNIVMVVEPLNIKISEAIMNFQDSGQDITNRVFQGCGRPKLKKMKRSISPKLQGVQILNARSPVEADTLDIDETLDEAIVLRERRAAEPGSQETSAQQSQEQGVGKSGNGGGGGGGNNRRQQQRRKQQQQRRKQQNNRDDNDDDDNESGGGREPILDRIVRDIRQRVKDYKKFWSNLPHSVCSNEDIASSSDVDGMCWNGHTIDRYMHSITTEHGSNPEFTGNPASTKQTAQMASQLSHLKNAIVHLRNAYNGQDVEWSEQEELPYAGSGAGSGSGSEDDEDDDEGSGLGPFEPSHKPDVERPSVDADNDDDEDAGGRGHMPTHTSRPTSGVDDKNPLIHTTHFDQDHNDLDEDHRQLDEDEDTDAGHDGANDNRSSDAPEKMTLRRALVVYLLPLYMAWFGGVCADLL | reduced trapping, though not completely
Dlp[R169E, T170N, Q171M, F172T]: Dlp mutant introducing the putative glycosylation site of Dally (protein, left off: HA, end not stated, kept) MLHQQQQQQHLHCRRKATATTTARLVIFSSPLLLLLLTTHLPPTLQADNGPAPQVAALAAPNPAGGVAGSSIIDQFSPNCSAVTHIFQARGIDAIEIPQKPSNERVLRYCESPSVGTCCTYNMETRMAMQSRQQLEGHTKDQISRMSGILGSKATKFKDIFTALLKESENMTNSMFIRTYGVIYERNSYVFSDLFKELETYFANGRVDLLEVMDKFFNTLYQKMFTVLNTQYTFDENYMRCVSEHMKELKPFGDVPDKLSVQIKRSFVATRTYGQALTTASEVAKKVLNVRLNADCTGALTKMQHCGACKGYTEKPCTNYCVNVIKGCLHYQHEFDSEWENFAMAMDKVAERLLGSFNIVMVVEPLNIKISEAIMNFQDSGQDITNRVFQGCGRPKLKKMKRSISPKLQGVQILNARSPVEADTLDIDETLDEAIVLRERRAAEPGSQETSAQQSQEQGVGKSGNGGGGGGGNNRRQQQRRKQQQQRRKQQNNRDDNDDDDNESGGGREPILDRIVRDIRQRVKDYKKFWSNLPHSVCSNEDIASSSDVDGMCWNGHTIDRYMHSITTEHGSNPEFTGNPASTKQTAQMASQLSHLKNAIVHLRNAYNGQDVEWSEQEELPYAGSGAGSGSGSEDDEDDDEGSGLGPFEPSHKPDVERPSVDADNDDDEDAGGRGHMPTHTSRPTSGVDDKNPLIHTTHFDQDHNDLDEDHRQLDEDEDTDAGHDGANDNRSSDAPEKMTLRRALVVYLLPLYMAWFGGVCADLL | reduced trapping, though not completely
